Results: ChEMBL document CHEMBL4257551, “Glycyrrhizic acid from licorice down-regulates inflammatory responses via blocking MAPK and PI3K/Akt-dependent NF-κB signalling pathways in TPA-induced skin inflammation” (2018)
Active and inactive are the calls of the source. The rule behind the calls is not given here.

Legend:
[1] = test system: Mus musculus; assay: Antiinflammatory activity against TPA-induced ear edema in BALB/c mouse assessed as decrease in ear punches at 50 mM administered topically for 15 mins prior to TPA challenge and measured after 6 hrs relative to control; format: functional; design: scale not given: the % may be the effect or the level left
Method in brief: (§1)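 Female BALB/c mice, 4–5 weeks old, n = 3 per group. Both ears received 30 μL of test solution in DMSO:methylene chloride (20:80) at 50, 100, 150 or 200 mM. Topical TPA (30 μL, 25 μg mL⁻¹) followed 15 min later. Mice were killed at 6 h, and two 6 mm punches per animal were weighed. Controls had vehicle then acetone. Mean ± SD of six experiments in triplicate.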

[2] = test system: Mus musculus; assay: Antiinflammatory activity against TPA-induced ear edema in BALB/c mouse assessed as decrease in ear punches at 100 mM administered topically for 15 mins prior to TPA challenge and measured after 6 hrs relative to control; format: functional; design: scale not given: the % may be the effect or the level left; method in brief: as §1
[3] = test system: Mus musculus; assay: Antiinflammatory activity against TPA-induced ear edema in BALB/c mouse assessed as decrease in ear punches at 150 mM administered topically for 15 mins prior to TPA challenge and measured after 6 hrs relative to control; format: functional; design: scale not given: the % may be the effect or the level left; method in brief: as §1
[4] = test system: Mus musculus; assay: Antiinflammatory activity against TPA-induced ear edema in BALB/c mouse assessed as decrease in ear punches at 200 mM administered topically for 15 mins prior to TPA challenge and measured after 6 hrs relative to control; format: functional; design: scale not given: the % may be the effect or the level left; method in brief: as §1
[5] = test system: Mus musculus; assay: Antiinflammatory activity against TPA-induced ear edema in BALB/c mouse assessed as decrease in ear punches administered topically for 15 mins prior to TPA challenge and measured after 6 hrs; format: functional, organism-based; method in brief: as §1
[6] = test system: Mus musculus; assay: Antiinflammatory activity against TPA-induced ear edema in BALB/c mouse assessed as weight of ear punches at 200 mM administered topically for 15 mins prior to TPA challenge and measured after 3 hrs (reference value: 8.3 +/- 0.1 mg); format: functional
[7] = test system: Mus musculus; assay: Antiinflammatory activity against TPA-induced ear edema in BALB/c mouse assessed as weight of ear punches at 200 mM administered topically for 15 mins prior to TPA challenge and measured after 12 hrs (reference value: 12.4 +/- 0.1 mg); format: functional
[8] = test system: Mus musculus; assay: Antiinflammatory activity against TPA-induced ear edema in BALB/c mouse assessed as weight of ear punches at 200 mM administered topically for 15 mins prior to TPA challenge and measured after 24 hrs (reference value: 12.1 +/- 0.2 mg); format: functional
[9] = test system: Mus musculus; assay: Antiinflammatory activity against TPA-induced ear edema in BALB/c mouse assessed as weight of ear punches at 200 mM administered topically for 15 mins prior to TPA challenge and measured after 48 hrs (reference value: 11.4 +/- 0.3 mg); format: functional
[10] = test system: Mus musculus; assay: Antiinflammatory activity against TPA-induced ear edema in BALB/c mouse assessed as weight of ear punches at 200 mM, po administered 15 mins prior to TPA challenge and measured after 3 hrs (reference value: 8.3 +/- 0.1 mg); format: functional
[11] = test system: Mus musculus; assay: Antiinflammatory activity against TPA-induced ear edema in BALB/c mouse assessed as weight of ear punches at 200 mM, po administered 15 mins prior to TPA challenge and measured after 6 hrs (reference value: 12.5 +/- 0.3 mg); format: functional
[12] = test system: Mus musculus; assay: Antiinflammatory activity against TPA-induced ear edema in BALB/c mouse assessed as weight of ear punches at 200 mM, po administered 15 mins prior to TPA challenge and measured after 12 hrs (reference value: 12.4 +/- 0.1 mg); format: functional
[13] = test system: Mus musculus; assay: Antiinflammatory activity against TPA-induced ear edema in BALB/c mouse assessed as weight of ear punches at 200 mM, ip administered 15 mins prior to TPA challenge and measured after 3 hrs (reference value: 8.3 +/- 0.1 mg); format: functional
[14] = test system: Mus musculus; assay: Antiinflammatory activity against TPA-induced ear edema in BALB/c mouse assessed as weight of ear punches at 200 mM, ip administered 15 mins prior to TPA challenge and measured after 6 hrs (reference value: 12.5 +/- 0.3 mg); format: functional
[15] = test system: Mus musculus; assay: Antiinflammatory activity against TPA-induced ear edema in BALB/c mouse assessed as weight of ear punches at 200 mM, ip administered 15 mins prior to TPA challenge and measured after 12 hrs (reference value: 12.4 +/- 0.1 mg); format: functional
[16] = test system: Mus musculus; assay: Antiinflammatory activity against TPA-induced ear edema in BALB/c mouse assessed as weight of ear punches at 200 mM, ip administered 15 mins prior to TPA challenge and measured after 24 hrs (reference value: 12.1 +/- 0.2 mg); format: functional
[17] = test system: Mus musculus; assay: Antiinflammatory activity against TPA-induced ear edema in BALB/c mouse assessed as weight of ear punches at 200 mM, ip administered 15 mins prior to TPA challenge and measured after 48 hrs (reference value: 11.4 +/- 0.3 mg); format: functional
[18] = test system: Mus musculus; assay: Antiinflammatory activity against TPA-induced ear edema in BALB/c mouse assessed as decrease in weight of ear punches at 5 mg administered topically for 15 mins prior to TPA challenge and measured after 3 hrs relative to control; format: functional; design: scale not given: the % may be the effect or the level left
[19] = test system: Mus musculus; assay: Antiinflammatory activity against TPA-induced ear edema in BALB/c mouse assessed as decrease in weight of ear punches at 5 mg administered topically for 15 mins prior to TPA challenge and measured after 6 hrs relative to control; format: functional; design: scale not given: the % may be the effect or the level left
[20] = test system: Mus musculus; assay: Antiinflammatory activity against TPA-induced ear edema in BALB/c mouse assessed as decrease in weight of ear punches at 5 mg administered topically for 15 mins prior to TPA challenge and measured after 12 hrs relative to control; format: functional; design: scale not given: the % may be the effect or the level left
[21] = test system: Mus musculus; assay: Antiinflammatory activity against TPA-induced ear edema in BALB/c mouse assessed as decrease in weight of ear punches at 5 mg administered topically for 15 mins prior to TPA challenge and measured after 24 hrs relative to control; format: functional; design: scale not given: the % may be the effect or the level left
[22] = test system: Mus musculus; assay: Antiinflammatory activity against TPA-induced ear edema in BALB/c mouse assessed as decrease in weight of ear punches at 5 mg administered topically for 15 mins prior to TPA challenge and measured after 48 hrs relative to control; format: functional; design: scale not given: the % may be the effect or the level left
[23] = test system: Mus musculus; assay: Antiinflammatory activity against TPA-induced ear edema in BALB/c mouse assessed as decrease in weight of ear punches at 200 mM, po administered 15 mins prior to TPA challenge and measured after 24 hrs relative to control; format: functional; design: scale not given: the % may be the effect or the level left
[24] = test system: Mus musculus; assay: Antiinflammatory activity against TPA-induced ear edema in BALB/c mouse assessed as decrease in weight of ear punches at 200 mM, po administered 15 mins prior to TPA challenge and measured after 48 hrs relative to control; format: functional; design: scale not given: the % may be the effect or the level left
[25] = test system: Mus musculus; assay: Antiinflammatory activity against TPA-induced ear edema in BALB/c mouse assessed as decrease in leucocyte infiltration in edema administered topically for 15 mins prior to TPA challenge and measured after 6 hrs by hematoxylin/eosin staining-based microscopic method; format: functional, organism-based
Method in brief: (§2)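 Female BALB/c mice were pretreated topically at 50–200 mM, then given TPA. Ears were taken at 6 h, fixed in 4% PFA, decalcified in EDTA, paraffin-embedded and sectioned at 4 μm for H&E. Epidermal hyperplasia and dermal leukocyte infiltration were scored in at least five regions at 200×. ANOVA with Dunnett's test.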

[26] = test system: Mus musculus; assay: Antiinflammatory activity against TPA-induced ear edema in BALB/c mouse assessed as decrease in epidermal hyperplasia in edema administered topically for 15 mins prior to TPA challenge and measured after 6 hrs by hematoxylin/eosin staining-based microscopic method; format: functional, organism-based; method in brief: as §2
[27] = test system: Mus musculus; assay: Antiinflammatory activity against TPA-induced ear edema in BALB/c mouse assessed as decrease in 18F-FDG uptake in ears administered topically for 15 mins prior to TPA challenge and measured after 24 hrs by microPET-CT imaging method; format: functional, organism-based
Method in brief: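 CT-guided regions of interest were drawn over the ears, and uptake was expressed as SUVmax and SUVmean. Dosing was 200 mM in DMSO:methylene chloride (20:80) on the ears before topical TPA.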

[28] = test system: Mus musculus; assay: Antiinflammatory activity against TPA-induced ear edema in BALB/c mouse assessed as decrease in iNOS expression in edema administered topically for 15 mins prior to TPA challenge by immunohistochemical method; format: functional, organism-based
[29] = test system: Mus musculus; assay: Antiinflammatory activity against TPA-induced ear edema in BALB/c mouse assessed as decrease in COX2 expression in edema administered topically for 15 mins prior to TPA challenge by immunohistochemical method; format: functional, organism-based
[30] = test system: Mus musculus; assay: Antiinflammatory activity against TPA-induced ear edema in BALB/c mouse assessed as decrease in IkappaBalpha degradation in edema administered topically for 15 mins prior to TPA challenge by immunohistochemical method; format: functional, organism-based
[31] = test system: Mus musculus; assay: Antiinflammatory activity against TPA-induced ear edema in BALB/c mouse assessed as decrease in IkappaBalpha phosphorylation in edema administered topically for 15 mins prior to TPA challenge by immunohistochemical method; format: functional, organism-based
[32] = test system: Mus musculus; assay: Antiinflammatory activity against TPA-induced ear edema in BALB/c mouse assessed as decrease in p65 phosphorylation in edema administered topically for 15 mins prior to TPA challenge by immunohistochemical method; format: functional, organism-based
[33] = test system: Mus musculus; assay: Antiinflammatory activity against TPA-induced ear edema in BALB/c mouse assessed as decrease in p38 phosphorylation in edema administered topically for 15 mins prior to TPA challenge by immunohistochemical method; format: functional, organism-based
[34] = test system: Mus musculus; assay: Antiinflammatory activity against TPA-induced ear edema in BALB/c mouse assessed as decrease in ERK1/2 phosphorylation in edema administered topically for 15 mins prior to TPA challenge by immunohistochemical method; format: functional, organism-based
[35] = test system: Mus musculus; assay: Antiinflammatory activity against TPA-induced ear edema in BALB/c mouse assessed as decrease in Akt expression in edema at 50 to 200 mM administered topically for 15 mins prior to TPA challenge by immunohistochemical method; format: functional, organism-based
[36] = test system: Mus musculus; assay: Antiinflammatory activity against TPA-induced ear edema in BALB/c mouse assessed as decrease in PI3K p85 expression in edema at 50 to 200 mM administered topically for 15 mins prior to TPA challenge by immunohistochemical method; format: functional, organism-based
[37] = test system: Mus musculus; assay: Antiinflammatory activity against TPA-induced ear edema in BALB/c mouse assessed as decrease in Akt phosphorylation in edema administered topically for 15 mins prior to TPA challenge by immunohistochemical method; format: functional, organism-based
[38] = test system: Mus musculus; assay: Antiinflammatory activity against TPA-induced ear edema in BALB/c mouse assessed as decrease in PI3K p85 phosphorylation in edema administered topically for 15 mins prior to TPA challenge by immunohistochemical method; format: functional, organism-based

Compound: CC1(C)[C@@H](O[C@H]2O[C@H](C(=O)O)[C@@H](O)[C@H](O)[C@H]2O[C@@H]2O[C@H](C(=O)O)[C@@H](O)[C@H](O)[C@H]2O)CC[C@]2(C)[C@H]3C(=O)C=C4[C@@H]5C[C@@](C)(C(=O)O)CC[C@]5(C)CC[C@@]4(C)[C@]3(C)CC[C@@H]12 [GLYCYRRHIZIN]
- Activity [1]: 31.5%
- Activity [2]: 60.3%
- Activity [3]: 63%
- Activity [4]: 87.7%
- Activity [5]: Dose-dependent effect
- Activity [6]: 5.6 mg
- Activity [7]: 6.1 mg
- Activity [8]: 5.9 mg
- Activity [9]: 5.9 mg
- Activity [10]: 8 mg
- Activity [11]: 12.3 mg
- Activity [12]: 12.1 mg
- Activity [13]: 7.8 mg
- Activity [14]: 14.6 mg
- Activity [15]: 14.1 mg
- Activity [16]: 13.5 mg
- Activity [17]: 13.1 mg
- Activity [18]: 87.1%
- Activity [19]: 87.7%
- Activity [20]: 87.5%
- Activity [21]: 89.9%
- Activity [22]: 88.7%
- Activity [23]: 66.7%
- Activity [24]: 64.5%
- Activity [25]: Dose-dependent effect
- Activity [26]: Dose-dependent effect
- Activity [27]: Active
- Activity [28]: Dose-dependent effect
- Activity [29]: Dose-dependent effect
- Activity [30]: Dose-dependent effect
- Activity [31]: Dose-dependent effect
- Activity [32]: Dose-dependent effect
- Activity [33]: Dose-dependent effect
- Activity [34]: Dose-dependent effect
- Activity [35]: Active
- Activity [36]: Active
- Activity [37]: Dose-dependent effect
- Activity [38]: Dose-dependent effect
